According to ChEMBL document CHEMBL1142307, “Design, synthesis, and radiosensitizing activities of sugar-hybrid hypoxic cell radiosensitizers” (Bioorg Med Chem, 2008):

Tests used:
[1] = Partition coefficient by Shake flask method; type: physicochemical; details: octanol/water
In short: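 1 mg compound dissolved in 0.1 M phosphate buffer pH 7.40 as stock; absorbance read at 325 nm before partitioning. 3 mL stock stirred vigorously with phosphate buffer-saturated n-octanol (20–300 mL) at room temperature for 2 h. Aqueous phase absorbance at 325 nm measured after phase separation; P_oct calculated from pre/post absorbance.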

[2] = Radiosensitizing activity at hypoxic mouse EMT6/KU cells assessed as enhancement ratio relative to etanidazole; type: functional

| Structure (SMILES) | P (partition coefficient) [1] | Ratio [2] |
| --- | --- | --- |
| CN(CCO[C@H]1O[C@H](CO)[C@@H](O)[C@H](O)[C@@H]1O)C(=O)Cn1ccnc1[N+](=O)[O-] | < 0.01 | 1.41 |
| CC(=O)OC[C@H]1O[C@@H](OCCN(C)C(=O)Cn2ccnc2[N+](=O)[O-])[C@H](OC(C)=O)[C@@H](OC(C)=O)[C@H]1OC(C)=O | 0.0355 | 1.63 |
| CC(=O)OC[C@H]1O[C@H](OCCN(C)C(=O)Cn2ccnc2[N+](=O)[O-])[C@@H](OC(C)=O)[C@@H](OC(C)=O)[C@@H]1OC(C)=O | 0.0697 | 1.88 |
| CC(=O)N[C@H]1[C@H](OCCN(C)C(=O)Cn2ccnc2[N+](=O)[O-])O[C@H](CO)[C@H](O)[C@@H]1O | < 0.01 | 1.43 |
| CC(=O)OC[C@H]1O[C@@H](OCCN(C)C(=O)Cn2ccnc2[N+](=O)[O-])[C@H](OC(C)=O)[C@@H](OC(C)=O)[C@@H]1OC(C)=O | 0.105 | 2.3 |
| CN(CCO)C(=O)Cn1ccnc1[N+](=O)[O-] | 0.056 | 1.75 |
| CC(=O)N[C@H]1[C@H](OCCN(C)C(=O)Cn2ccnc2[N+](=O)[O-])O[C@H](COC(C)=O)[C@H](OC(C)=O)[C@@H]1OC(C)=O | 0.051 | 1.47 |
| CN(CCO[C@@H]1O[C@H](CO)[C@@H](O)[C@H](O)[C@H]1O)C(=O)Cn1ccnc1[N+](=O)[O-] | < 0.01 | 1.33 |
| CN(CCO[C@@H]1O[C@H](CO)[C@H](O)[C@H](O)[C@H]1O)C(=O)Cn1ccnc1[N+](=O)[O-] | < 0.01 | 1.4 |
